Laboratory results as given in ChEMBL document CHEMBL1821706, “Unprecedented citrinin trimer tricitinol B functions as a novel topoisomerase IIα inhibitor” (J Med Chem, 2011).
Activity calls are given as the source filed them. The calls are words filed in the database; no cut-off is given here.

Columns and labels:
[1] = tested on: HL-60; experiment: Induction of apoptosis in human HL60 cells assessed as caspase 8 cleavage at 10 uM after 24 hrs by Western blotting preincubated for 2 hrs with 20 uM caspase 8 inhibitor Z-IETD-FMK; assay type: functional, cell-based
How it was run: (§1)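 HL60 cells were pretreated with 20 μM Z-IETD-FMK, Z-LEHD-FMK or Z-VAD-FMK, then cultured with 10 μM compound for 24 h. Cleaved PARP and caspases were probed by Western blot. Three independent experiments were run.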

[2] = tested on: HCT-116; experiment: Induction of apoptosis in human HCT116 cells assessed as Bid cleavage at 2.5 to 10 uM after 24 hrs by Western blotting; assay type: functional, cell-based
How it was run: (§2)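 Cells (2×10^5/mL) were exposed to 2.5–10 μM for 24 h, then whole-cell lysates were made. Pro-/cleaved caspase-3, caspase-8, pro-/cleaved caspase-9, PARP (116 kDa full length, 85 kDa fragment) and Bid were probed by Western blot with ECL detection.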

[3] = tested on: HL-60; experiment: Induction of apoptosis in human HL60 cells assessed as Bid cleavage at 2.5 to 10 uM after 24 hrs by Western blotting; assay type: functional, cell-based; how it was run: as §2
[4] = tested on: HCT-116; experiment: Induction of apoptosis in human HCT116 cells assessed as activation of caspase 9 at 2.5 to 10 uM after 24 hrs by Western blotting; assay type: functional, cell-based; how it was run: as §2
[5] = tested on: HCT-116; experiment: Induction of apoptosis in human HCT116 cells assessed as activation of caspase 8 at 2.5 to 10 uM after 24 hrs by Western blotting; assay type: functional, cell-based; how it was run: as §2
[6] = tested on: HCT-116; experiment: Induction of apoptosis in human HCT116 cells assessed as increase in cleaved PARP levels after 24 hrs by Western blotting; assay type: functional, cell-based; how it was run: as §2
[7] = tested on: HL-60; experiment: Induction of apoptosis in human HL60 cells assessed as activation of caspase 8 at 2.5 to 10 uM after 24 hrs by Western blotting; assay type: functional, cell-based; how it was run: as §2
[8] = tested on: HCT-116; experiment: Induction of apoptosis in human HCT116 cells assessed as increase in cleaved caspase 3 levels after 24 hrs by Western blotting; assay type: functional, cell-based; how it was run: as §2
[9] = tested on: HCT-116; experiment: Induction of apoptosis in human HCT116 cells assessed as decrease in procaspase 3 expression after 24 hrs by Western blotting; assay type: functional, cell-based; how it was run: as §2
[10] = tested on: HL-60; experiment: Induction of apoptosis in human HL60 cells assessed as DNA ladder formation at 2.5 to 10 uM using Annexin-V/PI double-staining by flow cytometric analysis; assay type: functional, cell-based; conditions: TDE = time-dependent effect
How it was run: (§3)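 HL60 cells were treated with 2.5, 5.0, 7.5 or 10.0 μM for 24 h for DNA ladder analysis, representative of three experiments. Apoptotic fractions were measured after 2.5–10 μM for 24 h, or 10 μM over a time course, by Annexin/PI staining and flow cytometry (early plus late apoptotic cells), as mean ± SD of three experiments.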

[11] = tested on: HL-60; experiment: Induction of apoptosis in human HL60 cells assessed as DNA ladder formation after 24 hrs using Annexin-V/PI double-staining by flow cytometric analysis; assay type: functional, cell-based; how it was run: as §3
[12] = tested on: MCF7; experiment: Cytotoxicity against adriyamycin-resistant human MCF7 cells over expressing P-glycoprotein after 72 hrs by SRB assay; assay type: functional, cell-based; conditions: MCF7, 72 h
How it was run: (§4)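 Adherent human tumour lines were seeded and exposed in triplicate to graded compound concentrations at 37 °C for 72 h. Growth was read by sulforhodamine B staining. IC50 (50% growth inhibition) was obtained by the Logit method from at least three independent experiments and reported as mean ± SD.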

[13] = tested on: HMEC; experiment: Cytotoxicity against human HMEC cells after 72 hrs by MTT assay; assay type: cell-based
[14] = tested on: KB; experiment: Cytotoxicity against human KB cells after 72 hrs by SRB assay; assay type: functional, cell-based; how it was run: as §4
[15] = biological target: DNA topoisomerase 2-alpha (Homo sapiens) (UniProt P11388); experiment: Inhibition of human topoisomerase 2alpha-mediated poststrand-passage DNA religation after 6 mins by agarose gel electrophoresis
How it was run: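 Topo II (6 units) with 0.25 μg supercoiled pBR322 in cleavage buffer with 1 mM APPNHP and 5 mM MgCl2. Cleavage/religation equilibrium set at 37 °C for 6 min. Compound added just before religation, which was started by a rapid shift from 37 to 55 °C for 5 min. SDS stop, then 1% agarose electrophoresis.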

[16] = tested on: HL-60; experiment: Induction of DNA damage in human HL60 cells assessed as increased histone H2AX expression after 1 hr by agarose gel electrophoresis; assay type: functional, cell-based
[17] = biological target: DNA topoisomerase 2-alpha (Homo sapiens) (UniProt P11388); experiment: Inhibition of human topoisomerase 2alpha-mediated unwinding of linearized pBR322 assessed as DNA intercalation at 8 to 200 uM
How it was run: (§5)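 Unwinding (intercalation) test: EcoRI-linearized pBR322 (0.1 μg) incubated with compound and 2 units T4 DNA ligase in ligase buffer at 22 °C for 30 min. Stopped at 60 °C for 10 min, compound removed by phenol extraction, ligation products resolved on agarose gel.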

[18] = biological target: DNA topoisomerase 2-alpha (Homo sapiens) (UniProt P11388); experiment: Inhibition of human topoisomerase 2alpha-mediated unwinding of linearized pBR322 assessed as DNA intercalation at 2 to 50 uM; how it was run: as §5
[19] = biological target: DNA topoisomerase 2-alpha (Homo sapiens) (UniProt P11388); experiment: Inhibition of human topoisomerase 2alpha-mediated decatenation of kDNA after 30 mins by agarose gel electrophoresis in presence of ATP
How it was run: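 Decatenation of 0.25 μg kDNA by 0.75 unit topo IIα at 37 °C for 30 min. Stopped with SDS. Run on 1% agarose in TAE at 4 V/cm for 2 h and stained with ethidium bromide.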

[20] = biological target: DNA topoisomerase 2-alpha (Homo sapiens) (UniProt P11388); experiment: Inhibition of human topoisomerase 2alpha-mediated relaxation of supercoiled pBR322 DNA after 30 mins by agarose gel electrophoresis
How it was run: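 Supercoiled pBR322 (0.25 μg) incubated with 0.75 unit topo IIα at 37 °C for 30 min. SDS stop. Supercoiled and relaxed forms resolved on 1% agarose/TAE, ethidium bromide stain.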

[21] = tested on: HL-60; experiment: Induction of apoptosis in human HL60 cells assessed as activation of caspase 9 at 10 uM after 24 hrs by Western blotting preincubated for 2 hrs with 20 uM caspase 9 inhibitor Z-LEHD-FMK; assay type: functional, cell-based; how it was run: as §1
[22] = tested on: HL-60; experiment: Induction of DNA damage in human HL60 cells assessed as increased histone H2AX expression at 20 uM agarose gel electrophoresis; assay type: functional, cell-based; conditions: TDE = time-dependent effect
[23] = tested on: HMEC; experiment: Selectivity ratio of IC50 for human HMEC cells to IC50 for 786-O cells
[24] = tested on: HMEC; experiment: Selectivity ratio of IC50 for human HMEC cells to IC50 for Rh30 cells
[25] = tested on: HMEC; experiment: Selectivity ratio of IC50 for human HMEC cells to IC50 for Bel7402 cells
[26] = tested on: HMEC; experiment: Selectivity ratio of IC50 for human HMEC cells to IC50 for MKN45 cells
[27] = tested on: HMEC; experiment: Selectivity ratio of IC50 for human HMEC cells to IC50 for SGC7901 cells
[28] = tested on: HMEC; experiment: Selectivity ratio of IC50 for human HMEC cells to IC50 for PC3 cells
[29] = tested on: HeLa; experiment: Selectivity ratio of IC50 for human HMEC cells to IC50 for HeLa cells
[30] = tested on: HMEC; experiment: Selectivity ratio of IC50 for human HMEC cells to IC50 for KB cells
[31] = tested on: MDA-MB-468; experiment: Selectivity ratio of IC50 for human HMEC cells to IC50 for MDA-MB-468 cells
[32] = tested on: HMEC; experiment: Selectivity ratio of IC50 for human HMEC cells to IC50 for SKOV3 cells
[33] = tested on: HCT-116; experiment: Induction of apoptosis in human HCT116 cells assessed as accumulation at S phase at 5 uM after 24 hrs using PI staining based flow cytometric analysis (reference value: 27%)

Sequence of DNA topoisomerase 2-alpha (Homo sapiens) (P11388 whole entry): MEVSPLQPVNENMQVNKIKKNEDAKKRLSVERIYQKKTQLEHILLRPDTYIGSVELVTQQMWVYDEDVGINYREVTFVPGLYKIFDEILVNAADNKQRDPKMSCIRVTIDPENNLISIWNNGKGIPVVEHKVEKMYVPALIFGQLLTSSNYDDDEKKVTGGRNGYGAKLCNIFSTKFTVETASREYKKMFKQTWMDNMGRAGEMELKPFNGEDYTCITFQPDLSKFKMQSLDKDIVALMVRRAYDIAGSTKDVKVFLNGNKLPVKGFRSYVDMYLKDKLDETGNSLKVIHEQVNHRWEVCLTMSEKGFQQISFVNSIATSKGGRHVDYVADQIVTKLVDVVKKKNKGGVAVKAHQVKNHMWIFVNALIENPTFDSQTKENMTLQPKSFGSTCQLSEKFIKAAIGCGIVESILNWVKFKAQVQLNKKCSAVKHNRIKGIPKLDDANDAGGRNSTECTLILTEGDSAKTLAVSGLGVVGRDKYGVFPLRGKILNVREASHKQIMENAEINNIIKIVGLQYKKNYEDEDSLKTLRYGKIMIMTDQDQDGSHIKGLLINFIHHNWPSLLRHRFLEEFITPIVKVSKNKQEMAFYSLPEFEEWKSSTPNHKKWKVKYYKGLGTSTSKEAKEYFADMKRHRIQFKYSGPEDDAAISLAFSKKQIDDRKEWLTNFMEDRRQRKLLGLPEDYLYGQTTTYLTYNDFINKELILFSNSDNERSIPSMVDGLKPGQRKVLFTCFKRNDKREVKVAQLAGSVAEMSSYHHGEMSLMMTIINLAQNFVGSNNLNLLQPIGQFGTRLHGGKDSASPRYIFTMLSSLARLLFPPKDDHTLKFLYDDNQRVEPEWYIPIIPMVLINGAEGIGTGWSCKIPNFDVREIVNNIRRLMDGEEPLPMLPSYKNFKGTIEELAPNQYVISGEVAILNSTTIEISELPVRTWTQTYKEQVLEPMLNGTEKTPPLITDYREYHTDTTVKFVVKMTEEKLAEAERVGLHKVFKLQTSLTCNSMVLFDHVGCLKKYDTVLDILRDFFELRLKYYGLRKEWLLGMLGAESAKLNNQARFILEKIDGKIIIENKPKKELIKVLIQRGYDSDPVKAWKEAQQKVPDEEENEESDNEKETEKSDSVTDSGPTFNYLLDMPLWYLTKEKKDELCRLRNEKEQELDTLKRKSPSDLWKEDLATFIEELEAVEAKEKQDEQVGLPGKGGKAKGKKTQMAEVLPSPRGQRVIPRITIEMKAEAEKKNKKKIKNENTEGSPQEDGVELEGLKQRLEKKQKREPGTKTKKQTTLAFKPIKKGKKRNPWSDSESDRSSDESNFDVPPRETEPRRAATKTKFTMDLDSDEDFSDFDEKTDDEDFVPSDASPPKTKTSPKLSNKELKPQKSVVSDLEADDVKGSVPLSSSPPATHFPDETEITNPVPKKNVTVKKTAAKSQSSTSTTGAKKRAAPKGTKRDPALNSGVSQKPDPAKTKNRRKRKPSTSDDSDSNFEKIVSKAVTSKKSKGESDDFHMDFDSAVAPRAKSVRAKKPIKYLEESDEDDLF

With `COC1O[C@H](C)[C@@H](C)c2c(C)c3c(c(O)c21)[C@@H]1O[C@H](C)[C@@H](C)c2c(C)c(O)c([C@H]4O[C@H](C)[C@@H](C)c5c(C)c(O)cc(O)c54)c(c21)O3` (stereo partly drawn) [TRICITRINOL B] the Activity [1] was “inactive”, the Activity [2] was “Active” and the Activity [3] was “Active”. For the same compound, the Activity [4] was “Active”, the Activity [5] was “Active” and the Activity [6] was “Dose-dependent effect”. For the same compound, the Activity [7] was “Active”, the Activity [8] was “Dose-dependent effect” and the Activity [9] was “Dose-dependent effect”. The Activity [10] was “tde”, the Activity [11] was “Dose-dependent effect” and the IC50 [12] was 7.41 µM. The IC50 [13] was 7.89 µM, the IC50 [14] was 3.87 µM and the inhibition [15] was “Dose-dependent effect”. For the same compound, the Activity [16] was “Dose-dependent effect”, the inhibition [17] was “Active” and the inhibition [18] was “Active”. The inhibition [19] was “Dose-dependent effect”, the inhibition [20] was “Dose-dependent effect” and the Activity [21] was “Active”. For the same compound, the Activity [22] was “tde”, the “Ratio IC50” value [23] was 2 and the “Ratio IC50” value [24] was 2. For the same compound, the “Ratio IC50” value [25] was 2, the “Ratio IC50” value [26] was 2 and the “Ratio IC50” value [27] was 2. For the same compound, the “Ratio IC50” value [28] was 2, the “Ratio IC50” value [29] was 2 and the “Ratio IC50” value [30] was 2. The “Ratio IC50” value [31] was 2, the “Ratio IC50” value [32] was 2 and the Activity [33] was 20.42%.
